Assay results published in publication PMC3313473 (Free radical biology & medicine, 2011).

Key:
[1] = system: primary human skeletal muscle cells (proliferating, differentiating, differentiated); experiment: MTS cell viability assay; format: cell-based; settings: 48 h
[2] = system: primary human skeletal myotubes; experiment: Morphological imaging and cell counting of myotubes; format: cell-based; settings: 5 µM
[3] = system: citrate synthase activity in primary human myotubes; experiment: Citrate synthase activity in myotubes; format: cell-based; settings: simvastatin-treated myotubes
primary human myotubes = experiment: Mitochondrial superoxide production, MitoSOX Red flow cytometry; format: cell-based; settings: 5 µM, 48 h
[4] = system: primary human skeletal myotubes; experiment: Intracellular ROS generation, DCF-DA staining; format: cell-based; settings: simvastatin treated myotubes
[5] = system: primary human skeletal myotubes; experiment: TUNEL assessment of apoptotic myonuclei; format: cell-based; settings: 5 µM, 48 h
In short: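 Coverslip-grown myotubes exposed 48 h to test compound or 0.1% DMSO vehicle; fixed in 4% paraformaldehyde/PBS (pH 7.4) 20 min RT, permeabilized with 0.1% Triton X-100 in 0.1% sodium citrate 10 min at 4°C. TdT/fluorescein-dUTP labelling 60 min at 37°C, humidified, dark; DAPI counterstain. DNase I positive and label-only negative controls. Positive myonuclei counted over multiple sections as % of DAPI nuclei.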

Bax = experiment: Western immunoblot of Bax; format: cell-based, human; settings: 5 µM, 48 h
Bcl-2 = experiment: Western immunoblot of Bcl-2; format: cell-based, human; settings: 5 µM, 48 h
isolated myofibers = settings: 50 µM simvastatin; ref Sirvent et al. 29; cited from earlier work
mitochondrial PTP = settings: ref Velho et al. 37; cited from earlier work

SMILES | IC50 ([1]; Homo sapiens, read-out: IC50 for viability, proliferating cells, 48 h, MTS) | Changes in the morphology of myotubes ([2]; 24 h) | Changes in the morphology of myotubes ([2]; 48 h) | Fewer myotubes compared with DMSO-treated controls ([2]; 48 h) | Myotube cell number ([2]; 48 h) | Citrate synthase activity [3] | Increase in O2•− generation compared to DMSO control (primary human myotubes) | MitoSOX Red mean fluorescence intensity (primary human myotubes; representative histogram) | DCF-DA staining compared with control [4] | TUNEL-positive nuclei compared with control [5] | Bax protein levels higher than control (Bax) | Bcl-2 protein levels greater than DMSO control (Bcl-2) | Maximal ADP-stimulated respiration supported by complex I substrates (glutamate + malate) (isolated myofibers) | In vivo and in vitro calcium-dependent mitochondrial PTP opening (mitochondrial PTP) | Effect of mevalonate on simvastatin-induced decrease in cell viability ([1]; differentiating cells, 1 µM simvastatin + 50 µM mevalonate) | Effect of mevalonate on simvastatin-induced decrease in cell viability ([1]; proliferating cells, 5 µM simvastatin + 50 µM mevalonate)
CCC(C)(C)C(=O)O[C@H]1C[C@@H](C)C=C2C=C[C@H](C)[C@H](CC[C@@H]3C[C@@H](O)CC(=O)O3)[C@H]21 [simvastatin] | 5 µM | not visible | less dense and atrophied | 22.3% | 0.87 × 10^6 cells/ml | 9.89 ± 1.04 µmol/g/min | approximately 44% | 46.1 counts | increased staining | More TUNEL-positive nuclei | 53% | 100% | significantly impaired | increased | – | –
CC(O)(CCO)CC(=O)O (stereo not shown) [mevalonate] | – | – | – | – | – | – | – | – | – | – | – | – | – | – | prevented | prevented
